Activity calls are given as the source filed them. No cut-off for these calls is given here.
What was measured:
KB [1] = assay: Cytotoxicity against human KB cells after 3 days by SRB assay; format: functional, cell-based
Outline: (§1)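 Cell lines kept in RPMI-1640 with […], 0.25% sodium bicarbonate, 10% FBS and 100 µg/mL kanamycin. Freshly trypsinized cells seeded at 1500-7500 cells/well. Compounds added from DMSO-diluted stock, 3 days culture. Attached cells fixed with cold 50% TCA, stained with 0.4% SRB, bound dye solubilized, absorbance read at 562 nm.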

A549 [2] = assay: Growth inhibition of human A549 cells at 20 ug/mL after 3 days by SRB assay; format: functional; conditions: A549, 72 h, read-out: GI
Outline: (§2)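 Cells grown in RPMI-1640 (10% FBS, HEPES, bicarbonate, kanamycin), trypsinized and seeded at 1500-7500 cells/well. Compound given from DMSO-diluted stock, 3 days culture. Cells fixed with cold 50% trichloroacetic acid, stained with 0.4% sulforhodamine B, dye solubilized and absorbance measured at 562 nm.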

DU-145 [3] = assay: Growth inhibition of human DU145 cells at 20 ug/mL after 3 days by SRB assay; format: functional; conditions: DU-145, 72 h, read-out: GI; outline: as §2
[4] = Growth inhibition of human KBVIN cells at 20 ug/mL after 3 days by SRB assay; format: functional; conditions: 72 h, read-out: GI; outline: as §2
[5] = Inhibition of NOX-dependent ROS production in mouse BV2 cells by chemiluminescence assay; format: cell-based; conditions: BV-2
Outline: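 BV2 cell homogenate (50 µg) was incubated with compound for 20 min at 37 °C in the dark. Superoxide production was started with 200 µM NADPH and chemiluminescence followed for 30 min. AUC was taken as ROS production. DPI was the positive control. IC50 given as mean ± SEM of three experiments on different days using cells from different passages.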

[6] = tested on: Radical scavenging activity; assay: Antioxidant activity assessed as inhibition of DPPH free radical scavenging activity; format: functional
A549 [7] = assay: Cytotoxicity against human A549 cells after 3 days by SRB assay; format: functional, cell-based; outline: as §1
DU-145 [8] = assay: Cytotoxicity against human DU145 cells after 3 days by SRB assay; format: functional, cell-based; outline: as §1
[9] = Cytotoxicity against human KBVIN cells after 3 days by SRB assay; format: functional, cell-based; outline: as §1
[10] = target: Transcription factor p65 (Mus musculus) (UniProt Q04207); assay: Inhibition of NF-kappaB p65 activation/translocation in LPS-stimulated mouse BV2 cells assessed as down regulation of iNOS at 1 to 2 uM measured after 15 to 120 mins post stimulation by Western blot analysis; format: cell-based; conditions: BV-2
Transcription factor p65 (Mus musculus), sequence (Q04207 whole entry): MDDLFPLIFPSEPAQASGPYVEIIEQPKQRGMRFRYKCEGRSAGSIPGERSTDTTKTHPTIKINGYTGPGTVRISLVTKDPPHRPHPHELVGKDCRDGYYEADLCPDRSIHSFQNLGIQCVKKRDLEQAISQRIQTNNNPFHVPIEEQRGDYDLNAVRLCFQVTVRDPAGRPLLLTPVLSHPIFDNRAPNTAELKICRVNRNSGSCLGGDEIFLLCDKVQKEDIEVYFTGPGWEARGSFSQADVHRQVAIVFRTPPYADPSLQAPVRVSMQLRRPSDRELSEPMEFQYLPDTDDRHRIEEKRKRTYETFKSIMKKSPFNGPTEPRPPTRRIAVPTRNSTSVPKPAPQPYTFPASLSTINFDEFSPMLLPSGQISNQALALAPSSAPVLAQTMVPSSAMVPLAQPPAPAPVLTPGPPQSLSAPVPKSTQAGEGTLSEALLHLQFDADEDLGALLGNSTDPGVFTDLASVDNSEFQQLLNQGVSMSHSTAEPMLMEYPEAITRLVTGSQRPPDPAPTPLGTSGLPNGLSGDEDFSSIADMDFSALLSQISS
Outline: (§3)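 BV2 microglia in DMEM with 5% FBS were pretreated with compound or solvent, then stimulated with LPS 0.5 µg/mL for 15 to 120 min. Western blots were probed for iNOS, cytosolic IκBα, and cytosolic and nuclear p65. Membranes were blocked in 5% milk/PBST, primary antibody overnight at 4 °C, HRP secondary 1 h, ECL detection. Signals normalized to β-actin; at least three independent experiments.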

[11] = target: T1, NF-kappa-B inhibitor alpha (Mus musculus) (UniProt Q9Z1E3); assay: Inhibition of IkappaB-alpha degradation in LPS-stimulated mouse BV2 cells at 1 to 2 uM measured after 15 to 120 mins post stimulation by Western blot analysis; format: cell-based; conditions: BV-2; outline: as §3
T1 sequence (whole entry): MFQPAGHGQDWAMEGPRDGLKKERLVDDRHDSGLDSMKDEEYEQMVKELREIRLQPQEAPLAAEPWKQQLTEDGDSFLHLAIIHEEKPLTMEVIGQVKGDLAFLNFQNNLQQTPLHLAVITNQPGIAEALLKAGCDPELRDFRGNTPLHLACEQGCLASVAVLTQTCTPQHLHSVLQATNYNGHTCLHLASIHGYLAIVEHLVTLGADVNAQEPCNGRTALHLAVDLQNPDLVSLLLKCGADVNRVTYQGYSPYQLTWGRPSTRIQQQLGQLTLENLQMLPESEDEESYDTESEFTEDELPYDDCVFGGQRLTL

[12] = target: Transcription factor p65 (Mus musculus) (UniProt Q04207); assay: Inhibition of NF-kappaB p65 activation/translocation in LPS-stimulated mouse BV2 cells assessed as down regulation of iNOS at 2 to 4 uM measured after 15 to 120 mins post stimulation by Western blot analysis; format: cell-based; conditions: BV-2; outline: as §3
[13] = target: T1, NF-kappa-B inhibitor alpha (Mus musculus); assay: Inhibition of IkappaB-alpha degradation in LPS-stimulated mouse BV2 cells at 2 to 4 uM measured after 15 to 120 mins post stimulation by Western blot analysis; format: cell-based; conditions: BV-2; outline: as §3
KB [14] = assay: Growth inhibition of human KB cells at 20 ug/mL after 3 days by SRB assay; format: functional; conditions: 72 h, read-out: GI; outline: as §2
[15] = Homo sapiens, KB, 72 h, read-out: EC50
[16] = Homo sapiens, A549, 72 h, read-out: EC50
[17] = Homo sapiens, DU-145, 72 h, read-out: EC50
[18] = Homo sapiens, KBVIN, 72 h, read-out: EC50

Compound	IC50 [5]	IC50 [6]	EC50 (KB [1]; [15])	EC50 (A549 [7]; a549)	EC50 (DU-145 [8]; du-145)	EC50 (KB [1]; kb)	EC50 ([9]; kbvin)	EC50 (A549 [7]; [16])	EC50 (DU-145 [8]; [17])	EC50 [9, 18]	also measured
COc1cc(OC)c(OC)cc1/C=C/C(=O)c1cc(C(C)=O)c(O)cc1O	73 µM	Not Active		Not Active	Not Active	Not Active	Not Active				
Cc1c(C)c2c(c(C)c1O)CCC(C)(C(=O)O)O2 (configuration not stated) [TROLOX]											IC50 ([6]; read-out: IC50): 30.2 µM
c1ccc2c(c1)[I+]c1ccccc1-2 [DIPHENYLENEIODONIUM]	0.65 µM	Not Active									
Cc1ccc(/C=C/C(=O)c2cc(C(=O)/C=C/c3ccc(C)o3)c(O)cc2O)o1	60.4 µM	Not Active		Not Active	Not Active	Not Active	Not Active				
COc1cccc(/C=C/C(=O)c2cc(C(=O)/C=C/c3cccc(OC)c3)c(O)cc2O)c1	127 µM	Not Active	2.88 µM					8.76 µM	1.86 µM	2.07 µM	
Cc1ccsc1/C=C/C(=O)c1cc(C(=O)/C=C/c2sccc2C)c(O)cc1O	81.4 µM	Not Active		Not Active	Not Active	Not Active	Not Active				
CC(=O)c1cc(C(=O)/C=C/C=C/c2ccccc2)c(O)cc1O	120 µM	Not Active		Not Active	Not Active	Not Active	Not Active				
COC(=O)[C@@H](N)CCCNC(=N)N[N+](=O)[O-] [L-NAME]		Not Active									
O=C(/C=C/c1ccccn1)c1cc(C(=O)/C=C/c2ccccn2)c(O)cc1O	76.8 µM	Not Active	2.93 µM					13.7 µM	2.85 µM	11 µM	
O=C(/C=C/c1ccccc1)c1cc(C(=O)/C=C/c2ccccc2)c(O)cc1O	122 µM	Not Active	1.62 µM					4.08 µM	1.7 µM	1.57 µM	

Further compounds by falling IC50 [5], results first:

IC50 [5]	IC50 [6]	Compound	EC50 (KB [1]; [15])	EC50 (A549 [7]; a549)	EC50 (DU-145 [8]; du-145)	EC50 (KB [1]; kb)	EC50 ([9]; kbvin)	EC50 (A549 [7]; [16])	EC50 (DU-145 [8]; [17])	EC50 [9, 18]	also measured
150 µM	Not Active	COc1ccc(/C=C/C(=O)c2cc(C(=O)/C=C/c3ccc(OC)cc3)c(O)cc2O)cc1								34 µM	inhibition of growth at 20 µg/mL (A549 [2]): < 50%; inhibition of growth at 20 µg/mL (DU-145 [3]): < 50%; inhibition of growth at 20 µg/mL (KB [14]): < 50%
95 µM	Not Active	COc1ccc(OC)c(/C=C/C(=O)c2cc(C(=O)/C=C/c3cc(OC)ccc3OC)c(O)cc2O)c1	40.1 µM								inhibition of growth at 20 µg/mL (A549 [2]): < 50%; inhibition of growth at 20 µg/mL (DU-145 [3]): < 50%; inhibition of growth at 20 µg/mL [4]: < 50%
89 µM	Not Active	COc1cccc(/C=C/C(=O)c2cc(C(=O)/C=C/c3cccc(OC)c3OC)c(O)cc2O)c1OC	2.06 µM					4.38 µM	2.45 µM	5.14 µM	inhibition [12]: Active; inhibition [13]: Active
72 µM	Not Active	CC(=O)c1cc(C(=O)/C=C/c2ccc3c(c2)OCO3)c(O)cc1O	17.2 µM					19.4 µM	16.3 µM	17.2 µM	
70.9 µM	Not Active	COc1ccc(/C=C/C(=O)c2cc(C(=O)/C=C/c3ccc(OC)c(OC)c3OC)c(O)cc2O)c(OC)c1OC		Not Active	Not Active	Not Active	Not Active				
49.6 µM	Not Active	O=C(/C=C/c1ccco1)c1cc(C(=O)/C=C/c2ccco2)c(O)cc1O		Not Active	Not Active	Not Active	Not Active				
49.1 µM	Not Active	COc1ccc(/C=C/C(=O)c2cc(C(=O)/C=C/c3ccc(OC)c(OC)c3)c(O)cc2O)cc1OC	8.18 µM					9.14 µM	8.63 µM	7.02 µM	inhibition [10]: Active; inhibition [11]: Active

— ChEMBL document CHEMBL1926582, “Bis-chalcone analogues as potent NO production inhibitors and as cytotoxic agents” (Eur J Med Chem, 2012)
